Reference: ChEMBL document CHEMBL4622996, “Discovery of Vixotrigine: A Novel Use-Dependent Sodium Channel Blocker for the Treatment of Trigeminal Neuralgia” (ACS Med Chem Lett, 2020)
Calls of active or inactive are those of the source. The rule behind the calls is not given here.

Tests used:
[1] = Aqueous solubility of compound in HCl salt : water; assay type: physicochemical
[2] = molecular target: T1, Solute carrier family 22 member 6 (Homo sapiens, UniProt Q4U2R8); assay: Inhibition of OAT1 (unknown origin)
T1 sequence (Q4U2R8 whole entry): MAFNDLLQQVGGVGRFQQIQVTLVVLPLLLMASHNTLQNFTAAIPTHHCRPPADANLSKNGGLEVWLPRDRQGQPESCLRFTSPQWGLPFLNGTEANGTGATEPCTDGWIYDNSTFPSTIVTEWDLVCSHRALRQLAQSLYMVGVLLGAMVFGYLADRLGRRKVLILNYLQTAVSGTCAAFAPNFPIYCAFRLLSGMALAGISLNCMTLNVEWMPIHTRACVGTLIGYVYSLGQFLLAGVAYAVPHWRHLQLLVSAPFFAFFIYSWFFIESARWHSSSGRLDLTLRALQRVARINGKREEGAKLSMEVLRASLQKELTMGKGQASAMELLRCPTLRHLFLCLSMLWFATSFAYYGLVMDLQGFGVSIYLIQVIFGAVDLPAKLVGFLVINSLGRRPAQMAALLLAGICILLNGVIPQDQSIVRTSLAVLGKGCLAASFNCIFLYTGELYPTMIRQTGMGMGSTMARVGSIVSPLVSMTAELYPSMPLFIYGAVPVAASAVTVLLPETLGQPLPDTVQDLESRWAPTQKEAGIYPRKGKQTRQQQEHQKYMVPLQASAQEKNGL

[3] = Oral bioavailability in rat at 3 mg/kg; assay type: ADME, organism-based; settings: in vivo
[4] = Half life in monkey at 0.5 mg/kg, iv; assay type: ADME, organism-based, Macaca mulatta; settings: rhesus monkey, in vivo
[5] = molecular target: T2, Sodium channel protein type 3 subunit alpha (Homo sapiens, UniProt Q9NY46); assay: Inhibition of Nav1.3 (unknown origin) expressed in HEK293 cells assessed as inhibition of sodium current incubated for 3 to 3.5 mins by electrophysiology assay; assay type: cell-based
How it was run: (§1)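 HEK293 cells stably expressing NaV1.3, grown in DMEM-F12 with 10% FBS at 37 °C, dissociated at 50–70% confluency; IonWorksHT planar patch clamp at 21–23 °C, amphotericin perforated access; intracellular K-gluconate 100, KCl 40, MgCl2 3.2, EGTA 3, HEPES 5 mM, pH 7.3.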
Target sequence in this assay (Q9NY46 whole entry): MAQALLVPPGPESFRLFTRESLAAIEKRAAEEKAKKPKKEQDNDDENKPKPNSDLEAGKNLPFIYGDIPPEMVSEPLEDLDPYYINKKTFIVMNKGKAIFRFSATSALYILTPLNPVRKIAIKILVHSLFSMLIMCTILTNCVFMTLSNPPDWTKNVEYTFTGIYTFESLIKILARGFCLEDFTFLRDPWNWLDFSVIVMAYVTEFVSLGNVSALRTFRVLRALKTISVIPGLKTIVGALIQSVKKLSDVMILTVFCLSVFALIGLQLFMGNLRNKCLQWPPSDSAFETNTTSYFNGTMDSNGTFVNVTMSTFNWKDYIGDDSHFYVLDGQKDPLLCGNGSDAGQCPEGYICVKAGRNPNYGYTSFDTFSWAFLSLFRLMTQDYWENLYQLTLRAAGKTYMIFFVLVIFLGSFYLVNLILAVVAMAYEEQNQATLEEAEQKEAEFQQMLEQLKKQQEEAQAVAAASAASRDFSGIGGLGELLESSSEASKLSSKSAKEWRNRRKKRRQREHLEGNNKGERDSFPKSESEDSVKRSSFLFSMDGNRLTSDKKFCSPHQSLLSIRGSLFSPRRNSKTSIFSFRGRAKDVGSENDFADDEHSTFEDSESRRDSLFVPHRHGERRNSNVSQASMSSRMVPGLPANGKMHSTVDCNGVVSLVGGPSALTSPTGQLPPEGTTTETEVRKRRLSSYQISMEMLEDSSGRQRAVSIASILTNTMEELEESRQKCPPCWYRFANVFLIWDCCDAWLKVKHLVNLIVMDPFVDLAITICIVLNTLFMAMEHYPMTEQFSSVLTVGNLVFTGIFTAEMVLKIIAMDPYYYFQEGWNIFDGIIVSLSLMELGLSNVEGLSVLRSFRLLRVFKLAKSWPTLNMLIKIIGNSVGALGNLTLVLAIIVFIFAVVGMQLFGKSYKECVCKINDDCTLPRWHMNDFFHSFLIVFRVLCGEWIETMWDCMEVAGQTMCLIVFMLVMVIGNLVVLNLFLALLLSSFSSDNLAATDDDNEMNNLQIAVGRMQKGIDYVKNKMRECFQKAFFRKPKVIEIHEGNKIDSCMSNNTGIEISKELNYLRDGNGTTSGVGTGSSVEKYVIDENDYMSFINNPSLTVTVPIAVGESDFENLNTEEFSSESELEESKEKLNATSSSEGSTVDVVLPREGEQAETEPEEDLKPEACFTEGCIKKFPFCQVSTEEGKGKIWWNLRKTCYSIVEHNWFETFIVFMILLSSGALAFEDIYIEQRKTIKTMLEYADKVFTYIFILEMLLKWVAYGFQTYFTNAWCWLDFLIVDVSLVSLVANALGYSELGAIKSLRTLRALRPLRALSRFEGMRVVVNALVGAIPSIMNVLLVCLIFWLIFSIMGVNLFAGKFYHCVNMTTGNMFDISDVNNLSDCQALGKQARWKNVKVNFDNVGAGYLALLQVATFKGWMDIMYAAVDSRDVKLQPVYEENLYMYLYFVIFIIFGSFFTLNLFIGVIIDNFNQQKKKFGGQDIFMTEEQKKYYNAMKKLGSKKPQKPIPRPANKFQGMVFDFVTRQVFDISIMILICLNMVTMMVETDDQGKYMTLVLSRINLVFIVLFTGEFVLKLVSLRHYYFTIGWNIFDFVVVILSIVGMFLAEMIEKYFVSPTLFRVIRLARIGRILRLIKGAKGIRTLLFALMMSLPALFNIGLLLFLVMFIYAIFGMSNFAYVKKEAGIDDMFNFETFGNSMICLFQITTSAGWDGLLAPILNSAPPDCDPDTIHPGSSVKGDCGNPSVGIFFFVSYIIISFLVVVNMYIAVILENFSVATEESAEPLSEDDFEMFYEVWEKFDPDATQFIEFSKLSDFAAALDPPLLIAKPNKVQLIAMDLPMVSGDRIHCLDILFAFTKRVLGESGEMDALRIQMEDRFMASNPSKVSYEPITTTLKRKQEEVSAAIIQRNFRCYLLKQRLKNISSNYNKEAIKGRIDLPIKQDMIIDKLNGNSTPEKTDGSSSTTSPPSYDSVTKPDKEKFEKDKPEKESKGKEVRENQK

[6] = Volume of distribution in steady state in rat at 0.5 mg/kg, iv; assay type: ADME, organism-based; settings: in vivo, read-out: Vdss
[7] = Free plasma concentration in complete Freund's adjuvant-induced rat model at 1 mg/kg, po measured after 1 hr; assay type: ADME, organism-based; settings: in vivo
Cytochrome P450 2C9 = Cytochrome P450 2C9 (Homo sapiens, UniProt P11712); assay: Inhibition of CYP2C9 (unknown origin); assay type: ADME
Sequence of Cytochrome P450 2C9 (P11712 whole entry): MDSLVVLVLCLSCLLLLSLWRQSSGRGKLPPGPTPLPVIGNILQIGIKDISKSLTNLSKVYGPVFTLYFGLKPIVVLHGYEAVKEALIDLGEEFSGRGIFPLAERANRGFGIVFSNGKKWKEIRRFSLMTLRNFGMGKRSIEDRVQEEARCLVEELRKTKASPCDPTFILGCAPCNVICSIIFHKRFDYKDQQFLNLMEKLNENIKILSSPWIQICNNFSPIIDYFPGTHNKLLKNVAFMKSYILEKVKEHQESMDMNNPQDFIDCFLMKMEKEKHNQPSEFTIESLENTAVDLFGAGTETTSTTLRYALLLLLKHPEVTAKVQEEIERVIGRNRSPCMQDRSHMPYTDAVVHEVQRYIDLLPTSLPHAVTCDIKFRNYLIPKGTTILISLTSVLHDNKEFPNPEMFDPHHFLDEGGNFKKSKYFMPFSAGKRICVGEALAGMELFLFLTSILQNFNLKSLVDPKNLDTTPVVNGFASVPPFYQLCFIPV

[8] = Total blood clearance in monkey blood at 0.5 mg/kg, iv; assay type: ADME, organism-based, Macaca mulatta; settings: rhesus monkey
[9] = molecular target: T3, Solute carrier organic anion transporter family member 1B3 (Homo sapiens, UniProt Q9NPD5); assay: Inhibition of OATP1B3 (unknown origin)
T3 sequence (Q9NPD5 whole entry): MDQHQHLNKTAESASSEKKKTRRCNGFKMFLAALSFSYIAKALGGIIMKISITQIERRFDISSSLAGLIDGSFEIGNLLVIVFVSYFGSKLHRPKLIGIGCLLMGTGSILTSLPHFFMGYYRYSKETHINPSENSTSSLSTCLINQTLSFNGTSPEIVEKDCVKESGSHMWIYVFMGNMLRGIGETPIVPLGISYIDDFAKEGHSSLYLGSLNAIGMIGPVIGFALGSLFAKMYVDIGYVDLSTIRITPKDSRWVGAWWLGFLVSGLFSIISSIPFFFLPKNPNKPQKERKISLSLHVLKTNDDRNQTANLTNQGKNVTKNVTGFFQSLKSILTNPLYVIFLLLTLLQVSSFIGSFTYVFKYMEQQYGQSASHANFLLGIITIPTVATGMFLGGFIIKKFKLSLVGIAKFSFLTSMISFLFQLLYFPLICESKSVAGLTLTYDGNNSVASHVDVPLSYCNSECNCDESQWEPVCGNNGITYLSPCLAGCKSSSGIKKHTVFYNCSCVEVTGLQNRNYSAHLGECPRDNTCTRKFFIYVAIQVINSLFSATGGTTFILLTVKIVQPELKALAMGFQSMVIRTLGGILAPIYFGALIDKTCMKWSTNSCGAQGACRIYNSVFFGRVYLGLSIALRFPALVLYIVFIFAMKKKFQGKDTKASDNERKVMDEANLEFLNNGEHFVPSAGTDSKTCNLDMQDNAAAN

Cytochrome P450 2C8 = molecular target: T4, Cytochrome P450 2C8 (Homo sapiens, UniProt P10632); assay: Inhibition of CYP2C8 (unknown origin); assay type: ADME
T4 sequence (P10632 whole entry): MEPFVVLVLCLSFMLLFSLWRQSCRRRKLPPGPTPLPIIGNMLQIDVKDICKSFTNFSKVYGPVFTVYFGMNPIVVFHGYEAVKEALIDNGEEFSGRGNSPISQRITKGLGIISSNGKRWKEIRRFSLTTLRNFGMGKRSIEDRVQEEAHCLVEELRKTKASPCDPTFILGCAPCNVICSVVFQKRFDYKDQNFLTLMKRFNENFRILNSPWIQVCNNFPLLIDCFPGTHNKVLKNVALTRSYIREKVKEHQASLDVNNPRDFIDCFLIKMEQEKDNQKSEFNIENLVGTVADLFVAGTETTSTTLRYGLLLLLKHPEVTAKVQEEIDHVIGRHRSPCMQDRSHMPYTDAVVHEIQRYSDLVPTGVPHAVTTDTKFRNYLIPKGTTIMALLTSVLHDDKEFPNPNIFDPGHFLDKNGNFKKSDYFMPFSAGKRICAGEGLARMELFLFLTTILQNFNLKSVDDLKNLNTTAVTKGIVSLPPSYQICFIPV

[10] = Oral bioavailability in monkey at 3 mg/kg; assay type: ADME, organism-based, Macaca mulatta; settings: rhesus monkey, in vivo
[11] = Free plasma concentration in rat model of chronic constriction injury-induced neuropathic pain at 0.5 mg/kg, po BID administered 22 days post surgery and measured on day 8 at 0.5 hrs post-dose; assay type: ADME, organism-based; settings: in vivo
How it was run: (§2)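 Chronic constriction injury neuropathic pain model in rat; oral dosing at 0.5 or 5 mg/kg BID starting day 22; mechanical allodynia read after 6 and 8 days of dosing; gabapentin 30 mg/kg po BID as positive control. Free plasma levels sampled on day 8, 0.5 h postdose.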

[12] = Half life in rat at 0.5 mg/kg, iv; assay type: ADME, organism-based; settings: in vivo
[13] = Plasma concentration in rat after measuring the spontaneous locomotor activity at 60 mg/kg, po measured after 60 mins post dose; assay type: ADME, organism-based
How it was run: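 Male rats, spontaneous locomotor activity test; oral doses 60, 100 or 300 mg/kg given 30 min before the session; plasma sampled 60 min postdose at 60 mg/kg.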

[14] = Tmax in rat at 3 mg/kg, po; assay type: ADME, organism-based; settings: in vivo
[15] = Half life in dog at 0.5 mg/kg, iv; assay type: ADME, organism-based, Canis lupus familiaris; settings: in vivo
Rattus norvegicus = assay: Antinociceptive activity in rat model of chronic constriction injury-induced neuropathic pain assessed as inhibition of mechanical allodynia at 0.5 to 5 mg/kg, po BID administered 22 days post surgery and measured after 6 to 8 days; assay type: functional, organism-based; how it was run: as §2
[16] = molecular target: T2, Sodium channel protein type 3 subunit alpha; assay: Inhibition of Nav1.3 (unknown origin) expressed in HEK293 cells assessed as 15% inhibition of sodium current incubated for 3 to 3.5 mins by electrophysiology assay; assay type: cell-based; how it was run: as §1
Target sequence in this assay (Q9NY46 whole entry, looked up): as the sequence (Q9NY46 whole entry) above

solubility [1]: 16.3 mg/mL
inhibition (INH) [2]: Not Active
bioavailability [3]: 43%
half-life [4]: 300 min
IC50 [5]: 63.1 µM
Vd [6]: 2 L/kg
Cp(f) [7]: 7.8 ng/mL
IC50 (Cytochrome P450 2C9): > 100 µM
clearance [8]: 5 mL/min/kg
inhibition (INH) [9]: Not Active
IC50 (Cytochrome P450 2C8): > 100 µM
bioavailability [10]: 42%
half-life [12]: 48 min
concentration at 1 h [13]: 13100 ng/mL
Tmax [14]: 30 min
half-life [15]: 132 min
log(activity) [16]: -5.5
SMILES: Cl.NC(=O)[C@@H]1CC[C@H](c2ccc(OCc3ccccc3F)cc2)N1 [RAXATRIGINE HYDROCHLORIDE]
Cp(f) [11]: 1.9 ng/mL
Activity (Rattus norvegicus): Active
